Measured values: ChEMBL document CHEMBL5649168, “Discovery of a selective catalytic p300/CBP inhibitor that targets lineage-specific tumours” (Nature, 2017)

Legend:
[1] = Anti-tumor activity against human LuCaP-77 CR cell xenografted in SCID mouse assessed as tumor growth inhibition administered for 21 days relative to control; type: functional; conditions: time 21 day
[2] = biological target: Rho-associated protein kinase 2 (Homo sapiens, UniProt O75116); test: Inhibition of Rock2 (unknown origin)
[3] = biological target: Serine/threonine-protein kinase PLK3 (Homo sapiens, UniProt Q9H4B4); test: Inhibition of Plk3 (unknown origin)
[4] = biological target: cGMP-dependent protein kinase 1 (Homo sapiens, UniProt Q13976); test: Inhibition of PKG1alpha (unknown origin)
Sequence of cGMP-dependent protein kinase 1 (Q13976 whole entry): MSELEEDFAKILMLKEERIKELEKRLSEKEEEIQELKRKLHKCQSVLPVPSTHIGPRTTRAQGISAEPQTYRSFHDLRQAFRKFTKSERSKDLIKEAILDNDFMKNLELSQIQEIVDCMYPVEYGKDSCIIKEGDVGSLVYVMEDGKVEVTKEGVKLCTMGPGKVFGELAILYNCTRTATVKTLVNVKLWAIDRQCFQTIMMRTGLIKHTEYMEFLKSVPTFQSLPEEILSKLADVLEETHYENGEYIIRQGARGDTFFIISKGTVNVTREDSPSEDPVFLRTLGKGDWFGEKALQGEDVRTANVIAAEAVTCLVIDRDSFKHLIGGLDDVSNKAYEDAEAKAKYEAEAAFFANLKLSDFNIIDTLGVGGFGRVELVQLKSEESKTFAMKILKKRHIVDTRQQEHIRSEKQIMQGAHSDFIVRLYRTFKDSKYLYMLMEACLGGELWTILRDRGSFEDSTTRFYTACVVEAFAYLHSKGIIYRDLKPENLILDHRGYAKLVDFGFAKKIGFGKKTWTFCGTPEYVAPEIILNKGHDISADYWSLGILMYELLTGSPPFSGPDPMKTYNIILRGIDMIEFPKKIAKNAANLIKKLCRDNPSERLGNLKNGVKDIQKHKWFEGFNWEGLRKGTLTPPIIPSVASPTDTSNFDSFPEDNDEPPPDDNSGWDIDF

NCI-H187 = test: Antiproliferative activity against human NCI-H187 cells assessed as inhibition of cell viability incubated for 3 to 5 days by Celltiter-Glo luminescent assay; type: functional, cell-based
THP-1 = test: Antiproliferative activity against human THP-1 cells assessed as inhibition of cell viability incubated for 3 to 5 days by Celltiter-Glo luminescent assay; type: functional, cell-based
SU-DHL-6 = test: Antiproliferative activity against human SU-DHL-6 cells assessed as inhibition of cell viability incubated for 3 to 5 days by Celltiter-Glo luminescent assay; type: functional, cell-based
NCI-H1373 = test: Antiproliferative activity against human NCI-H1373 cells assessed as inhibition of cell viability incubated for 3 to 5 days by Celltiter-Glo luminescent assay; type: functional, cell-based
[5] = biological target: Macrophage colony-stimulating factor 1 receptor (Homo sapiens, UniProt P07333); test: Inhibition of CSF1R (unknown origin)
OCI-Ly1 = test: Antiproliferative activity against human OCI-Ly1 cells assessed as inhibition of cell viability incubated for 3 to 5 days by Celltiter-Glo luminescent assay; type: functional, cell-based
SUD4 = test: Antiproliferative activity against human SU-DHL-4 cells assessed as inhibition of cell viability incubated for 3 to 5 days by Celltiter-Glo luminescent assay; type: functional, cell-based
[6] = Half life in CB17 SCID mouse xenografted with LuCaP-77 CR cell at 100 mg/kg, ip administered for 7 days; type: ADME, organism-based; conditions: in vivo, time 7 day
HCC2935 = test: Antiproliferative activity against human HCC2935 cells assessed as inhibition of cell viability incubated for 3 to 5 days by Celltiter-Glo luminescent assay; type: functional, cell-based
SKM-1 = test: Antiproliferative activity against human SKM-1 cells assessed as inhibition of cell viability incubated for 3 to 5 days by Celltiter-Glo luminescent assay; type: functional, cell-based
Insulin receptor = Insulin receptor (Homo sapiens, UniProt P06213); test: Inhibition of InsR (unknown origin)
[7] = biological target: Dual specificity mitogen-activated protein kinase kinase 2 (Homo sapiens, UniProt P36507); test: Inhibition of MEK2 (unknown origin)
Sequence of Dual specificity mitogen-activated protein kinase kinase 2 (P36507 whole entry): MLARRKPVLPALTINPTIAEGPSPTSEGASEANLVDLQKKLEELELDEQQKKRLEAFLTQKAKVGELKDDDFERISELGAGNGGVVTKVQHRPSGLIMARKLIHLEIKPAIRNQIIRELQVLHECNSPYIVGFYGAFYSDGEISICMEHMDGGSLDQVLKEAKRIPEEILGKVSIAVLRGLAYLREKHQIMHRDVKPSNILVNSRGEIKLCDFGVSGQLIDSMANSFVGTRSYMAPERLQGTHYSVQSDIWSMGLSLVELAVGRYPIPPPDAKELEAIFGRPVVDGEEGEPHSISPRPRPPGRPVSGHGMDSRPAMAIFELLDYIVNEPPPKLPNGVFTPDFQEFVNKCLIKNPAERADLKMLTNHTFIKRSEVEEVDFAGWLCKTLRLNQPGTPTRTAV

G-361 = test: Antiproliferative activity against human G361 cells assessed as inhibition of cell viability incubated for 3 to 5 days by Celltiter-Glo luminescent assay; type: functional, cell-based
HT = test: Antiproliferative activity against human HT cells assessed as inhibition of cell viability incubated for 3 to 5 days by Celltiter-Glo luminescent assay; type: functional, cell-based
[8] = biological target: CREB-binding protein/Histone acetyltransferase p300 (Homo sapiens, UniProt Q09472+Q92793); test: Inhibition of p300/CBP in human 22Rv1 cells assessed as reduction in H3K9Ac level incubated for 24 hrs by Hoechst 33342 staining based high content microscopy analysis; type: cell-based
Method in brief: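 Cells received an 8-point half-log dilution series from 10 µM. They were then fixed in 10% formaldehyde (10 min, RT), permeabilised with 0.1% Triton X-100 and blocked with 1% BSA for 1 h. Primary antibodies were applied overnight at 4 °C, followed by Alexa488 anti-rabbit, Alexa555 anti-mouse and Hoechst 33342 for 1 h. Fifteen fields per well were imaged and average mean intensity taken. EC50 came from a sigmoidal fit.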

[9] = biological target: Tyrosine-protein kinase Fyn (Homo sapiens, UniProt P06241); test: Inhibition of Fyn (unknown origin)
[10] = Ratio of drug concentration in brain to plasma in CB17 SCID mouse xenografted with LuCaP-77 CR cell at 50 mg/kg, po measured after 24 hrs
ULA = test: Antiproliferative activity against human ULA cells assessed as inhibition of cell viability incubated for 3 to 5 days by Celltiter-Glo luminescent assay; type: functional, cell-based
[11] = biological target: Protein kinase C zeta type (Homo sapiens, UniProt Q05513); test: Inhibition of PKCzeta (unknown origin)
Sequence of Protein kinase C zeta type (Q05513 whole entry): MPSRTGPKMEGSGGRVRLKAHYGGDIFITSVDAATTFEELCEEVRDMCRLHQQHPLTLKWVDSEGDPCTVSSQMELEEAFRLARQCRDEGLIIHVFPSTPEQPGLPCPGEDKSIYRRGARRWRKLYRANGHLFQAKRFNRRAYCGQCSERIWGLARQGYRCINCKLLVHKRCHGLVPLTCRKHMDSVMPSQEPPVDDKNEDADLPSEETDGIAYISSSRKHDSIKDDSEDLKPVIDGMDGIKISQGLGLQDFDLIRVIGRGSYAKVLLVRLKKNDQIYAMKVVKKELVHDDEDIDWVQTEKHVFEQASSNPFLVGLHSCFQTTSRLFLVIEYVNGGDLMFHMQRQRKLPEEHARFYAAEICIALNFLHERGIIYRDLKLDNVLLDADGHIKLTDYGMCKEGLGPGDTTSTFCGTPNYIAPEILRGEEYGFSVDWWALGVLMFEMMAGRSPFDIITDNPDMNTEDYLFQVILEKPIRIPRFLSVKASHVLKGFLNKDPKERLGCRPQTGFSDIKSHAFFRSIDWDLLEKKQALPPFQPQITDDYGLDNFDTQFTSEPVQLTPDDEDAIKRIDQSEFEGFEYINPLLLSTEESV

[12] = biological target: Fibroblast growth factor receptor 1 (Homo sapiens, UniProt P11362); test: Inhibition of FGFR1 (unknown origin)
Sequence of Fibroblast growth factor receptor 1 (P11362 whole entry): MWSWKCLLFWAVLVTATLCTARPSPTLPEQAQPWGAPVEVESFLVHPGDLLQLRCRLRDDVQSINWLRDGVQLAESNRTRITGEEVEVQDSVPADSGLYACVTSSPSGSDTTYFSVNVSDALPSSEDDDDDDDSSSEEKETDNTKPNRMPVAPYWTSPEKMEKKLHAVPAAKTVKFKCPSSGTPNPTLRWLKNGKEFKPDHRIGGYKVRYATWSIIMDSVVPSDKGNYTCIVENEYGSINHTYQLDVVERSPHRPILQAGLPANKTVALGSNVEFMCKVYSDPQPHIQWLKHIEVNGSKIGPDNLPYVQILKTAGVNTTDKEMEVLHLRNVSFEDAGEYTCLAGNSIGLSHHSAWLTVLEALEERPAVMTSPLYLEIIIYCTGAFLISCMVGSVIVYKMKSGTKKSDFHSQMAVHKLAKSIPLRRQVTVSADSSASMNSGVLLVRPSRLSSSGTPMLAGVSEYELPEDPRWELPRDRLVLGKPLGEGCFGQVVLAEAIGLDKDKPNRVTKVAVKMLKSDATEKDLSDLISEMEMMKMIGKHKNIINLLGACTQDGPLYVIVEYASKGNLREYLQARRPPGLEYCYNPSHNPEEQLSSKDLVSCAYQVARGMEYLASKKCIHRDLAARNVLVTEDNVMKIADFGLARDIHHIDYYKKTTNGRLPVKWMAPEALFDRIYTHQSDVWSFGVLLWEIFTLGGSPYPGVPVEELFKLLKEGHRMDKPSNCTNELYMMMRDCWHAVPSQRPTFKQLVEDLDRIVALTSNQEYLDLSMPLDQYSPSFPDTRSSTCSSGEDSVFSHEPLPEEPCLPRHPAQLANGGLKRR

NCI-H1048 = test: Antiproliferative activity against human NCI-H1048 cells assessed as inhibition of cell viability incubated for 3 to 5 days by Celltiter-Glo luminescent assay; type: functional, cell-based
NU-DHL-1 = test: Antiproliferative activity against human NU-DHL-1 cells assessed as inhibition of cell viability incubated for 3 to 5 days by Celltiter-Glo luminescent assay; type: functional, cell-based
Ramos = test: Antiproliferative activity against human Ramos cells assessed as inhibition of cell viability incubated for 3 to 5 days by Celltiter-Glo luminescent assay; type: functional, cell-based
[13] = biological target: Serine/threonine-protein kinase 33 (Homo sapiens, UniProt Q9BYT3); test: Inhibition of STK33 (unknown origin)
Sequence of Serine/threonine-protein kinase 33 (Q9BYT3 whole entry): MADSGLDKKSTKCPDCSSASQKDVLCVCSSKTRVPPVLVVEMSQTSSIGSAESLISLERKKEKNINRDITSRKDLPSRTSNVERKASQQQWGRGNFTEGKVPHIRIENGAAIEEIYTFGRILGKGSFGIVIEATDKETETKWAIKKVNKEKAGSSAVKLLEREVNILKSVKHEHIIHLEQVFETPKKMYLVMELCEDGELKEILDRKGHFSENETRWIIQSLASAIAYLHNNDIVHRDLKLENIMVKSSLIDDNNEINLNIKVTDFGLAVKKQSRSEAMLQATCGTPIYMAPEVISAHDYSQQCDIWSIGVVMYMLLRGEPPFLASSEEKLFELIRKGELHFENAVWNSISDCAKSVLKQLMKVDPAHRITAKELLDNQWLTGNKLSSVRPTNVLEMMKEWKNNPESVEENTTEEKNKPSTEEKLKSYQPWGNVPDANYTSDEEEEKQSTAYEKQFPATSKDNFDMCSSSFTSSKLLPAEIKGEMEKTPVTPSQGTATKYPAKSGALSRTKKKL

[14] = biological target: Death-associated protein kinase 3 (Homo sapiens, UniProt O43293); test: Inhibition of ZIPK (unknown origin)
Sequence of Death-associated protein kinase 3 (O43293 whole entry): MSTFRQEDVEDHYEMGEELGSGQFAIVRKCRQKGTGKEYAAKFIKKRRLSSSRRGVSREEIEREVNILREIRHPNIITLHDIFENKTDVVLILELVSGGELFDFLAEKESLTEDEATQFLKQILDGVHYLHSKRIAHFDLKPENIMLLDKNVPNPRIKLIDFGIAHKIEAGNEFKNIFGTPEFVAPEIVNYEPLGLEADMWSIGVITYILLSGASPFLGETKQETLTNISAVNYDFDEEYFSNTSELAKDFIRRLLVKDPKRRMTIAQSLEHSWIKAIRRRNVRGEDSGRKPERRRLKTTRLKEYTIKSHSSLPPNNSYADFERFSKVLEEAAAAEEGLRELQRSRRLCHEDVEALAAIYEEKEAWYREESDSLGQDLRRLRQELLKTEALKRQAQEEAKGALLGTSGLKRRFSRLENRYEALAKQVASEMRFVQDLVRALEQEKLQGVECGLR

[15] = biological target: Histone acetyltransferase p300 (Homo sapiens, UniProt Q09472)
[16] = Inhibition of CDK7/Cyclin H (unknown origin); set-up: species or system Homo sapiens
AMO1 = test: Antiproliferative activity against human AMO1 cells assessed as inhibition of cell viability incubated for 3 to 5 days by Celltiter-Glo luminescent assay; type: functional, cell-based
[17] = biological target: Serine/threonine-protein kinase PAK 4 (Homo sapiens, UniProt O96013); test: Inhibition of PAK4KD (unknown origin)
Sequence of Serine/threonine-protein kinase PAK 4 (O96013 whole entry): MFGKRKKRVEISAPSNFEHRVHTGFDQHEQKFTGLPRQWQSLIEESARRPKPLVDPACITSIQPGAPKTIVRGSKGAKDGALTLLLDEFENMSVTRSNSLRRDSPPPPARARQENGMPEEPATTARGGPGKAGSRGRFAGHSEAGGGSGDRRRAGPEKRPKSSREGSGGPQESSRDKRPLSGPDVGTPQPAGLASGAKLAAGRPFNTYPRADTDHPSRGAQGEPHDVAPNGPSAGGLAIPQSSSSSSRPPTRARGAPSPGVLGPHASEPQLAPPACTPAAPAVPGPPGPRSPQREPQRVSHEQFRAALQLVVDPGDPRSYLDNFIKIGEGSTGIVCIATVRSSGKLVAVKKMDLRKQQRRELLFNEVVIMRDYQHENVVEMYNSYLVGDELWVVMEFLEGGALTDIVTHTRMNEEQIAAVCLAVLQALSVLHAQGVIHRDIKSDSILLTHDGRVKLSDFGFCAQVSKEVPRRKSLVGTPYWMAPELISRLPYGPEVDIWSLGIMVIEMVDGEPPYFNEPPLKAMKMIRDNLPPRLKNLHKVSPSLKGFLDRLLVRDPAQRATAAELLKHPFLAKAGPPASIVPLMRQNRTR

[18] = biological target: Mitogen-activated protein kinase kinase kinase kinase 2 (Homo sapiens, UniProt Q12851); test: Inhibition of MAP4K2 (unknown origin)
Sequence of Mitogen-activated protein kinase kinase kinase kinase 2 (Q12851 whole entry): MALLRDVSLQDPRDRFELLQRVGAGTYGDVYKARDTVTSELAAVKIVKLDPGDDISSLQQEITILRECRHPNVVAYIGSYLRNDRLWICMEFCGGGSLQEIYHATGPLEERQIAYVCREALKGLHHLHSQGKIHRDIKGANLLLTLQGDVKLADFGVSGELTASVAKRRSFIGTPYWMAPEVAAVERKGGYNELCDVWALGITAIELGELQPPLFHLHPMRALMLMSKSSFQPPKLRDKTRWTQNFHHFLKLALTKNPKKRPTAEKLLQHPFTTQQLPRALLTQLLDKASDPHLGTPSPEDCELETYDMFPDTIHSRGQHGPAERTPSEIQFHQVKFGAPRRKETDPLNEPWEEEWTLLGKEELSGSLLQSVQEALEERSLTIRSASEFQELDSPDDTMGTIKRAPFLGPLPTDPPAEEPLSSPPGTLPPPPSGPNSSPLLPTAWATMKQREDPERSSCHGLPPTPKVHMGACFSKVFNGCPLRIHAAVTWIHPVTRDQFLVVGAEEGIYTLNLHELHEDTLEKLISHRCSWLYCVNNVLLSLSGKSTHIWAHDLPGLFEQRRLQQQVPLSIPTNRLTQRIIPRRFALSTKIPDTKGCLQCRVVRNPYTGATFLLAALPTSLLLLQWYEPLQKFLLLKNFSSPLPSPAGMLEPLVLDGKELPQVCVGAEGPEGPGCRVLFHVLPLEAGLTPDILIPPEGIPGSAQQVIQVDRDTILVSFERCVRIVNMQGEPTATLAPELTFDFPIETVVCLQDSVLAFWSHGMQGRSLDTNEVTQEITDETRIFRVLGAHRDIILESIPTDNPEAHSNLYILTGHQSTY

NCI-H69 = test: Antiproliferative activity against human NCI-H69 cells assessed as inhibition of cell viability incubated for 3 to 5 days by Celltiter-Glo luminescent assay; type: functional, cell-based
Hs 695T = test: Antiproliferative activity against human Hs 695T cells assessed as inhibition of cell viability incubated for 3 to 5 days by Celltiter-Glo luminescent assay; type: functional, cell-based
[19] = biological target: Rho-associated protein kinase 1 (Homo sapiens, UniProt Q13464); test: Inhibition of Rock1 (unknown origin)
[20] = biological target: Serine/threonine-protein kinase Nek2 (Homo sapiens, UniProt P51955); test: Inhibition of Nek2 (unknown origin)
[21] = biological target: Insulin-like growth factor 1 receptor (Homo sapiens, UniProt P08069); test: Inhibition of IGF1R (unknown origin)
OCI-AML2 = test: Antiproliferative activity against human OCI-AML2 cells assessed as inhibition of cell viability incubated for 3 to 5 days by Celltiter-Glo luminescent assay; type: functional, cell-based
[22] = biological target: Mitogen-activated protein kinase 9 (Homo sapiens, UniProt P45984); test: Inhibition of JNK2 (unknown origin)

`CNC(=O)Nc1ccc2c(c1)CC[C@@]21OC(=O)N(CC(=O)N(Cc2ccc(F)cc2)[C@@H](C)C(F)(F)F)C1=O` [A-485] showed a TGI [1] of 54%, an IC50 [2] greater than 10 µM and an IC50 [3] of 2.69 µM. It also gave an IC50 [4] greater than 10 µM, an EC50 (NCI-H187) greater than 10 µM and an EC50 (THP-1) of 3.51 µM. It also gave an EC50 (SU-DHL-6) of 0.75 µM, an EC50 (NCI-H1373) of 2.34 µM and an IC50 [5] greater than 10 µM. For the same compound, the EC50 (OCI-Ly1) was 0.94 µM, the EC50 (SUD4) was 0.72 µM and the half-life [6] was 102 min. For the same compound, the EC50 (HCC2935) was greater than 10 µM, the EC50 (SKM-1) was 1.34 µM and the IC50 (Insulin receptor) was greater than 10 µM. The IC50 [7] was greater than 10 µM, the EC50 (G-361) was 3.77 µM and the EC50 (HT) was greater than 10 µM. It also gave an INH [8] greater than 10 µM, an IC50 [9] greater than 10 µM and a Kp at 24 h [10] of 0.097. It also gave an EC50 (ULA) of 0.55 µM, an IC50 [11] greater than 10 µM and an IC50 [12] greater than 10 µM. The EC50 (NCI-H1048) was greater than 10 µM, the EC50 (NU-DHL-1) was 0.53 µM and the EC50 (Ramos) was 0.93 µM. The IC50 [13] was greater than 10 µM, the IC50 [14] was greater than 10 µM and the T1/2 [15] was 8.85 min. It also gave an IC50 [16] greater than 10 µM, an EC50 (AMO1) of 1.09 µM and an IC50 [17] greater than 10 µM. For the same compound, the IC50 [18] was greater than 10 µM, the EC50 (NCI-H69) was greater than 10 µM and the EC50 (Hs 695T) was 3.57 µM. It also gave an IC50 [19] greater than 10 µM, an IC50 [20] greater than 10 µM and an IC50 [21] greater than 10 µM. The EC50 (OCI-AML2) was 2.03 µM and the IC50 [22] was greater than 10 µM.
